Source: PubChem BioAssay
Only some compounds are listed: those with a hit (about 1.7% of all), similar ones and a draw of the others.
STEP block: STEP (human) phosphatase inhibition. P54829. recombinant STEP, OMFP fluorogenic substrate, fluorescence. inhibition, % at 20 µM. actives 0.25% (n = 360,000). AID 588621;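 active means inhibition at 20 µM, scaled per plate between control wells, above about 37%, limit read from the data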
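Also added – OMFP at 25 µM · Test system – STEP tyrosine phosphatase · Technique – FITC-channel fluorescence of OMFP product · Schedule – 20 min at room temperature, dark · Evaluation – control-normalized % inhibition with plate pattern correction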
LMPTP inh: LMPTP (human) inhibition. P24666. recombinant LMPTP-A, OMFP fluorogenic substrate, fluorescence intensity. inhibition, % at 20 µM. actives 0.22% (n = 360,000). AID 651560;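 active means compounds that cut the enzyme signal by at least half of the control window in the single-dose screen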
Target sequence (P24666 whole entry, looked up): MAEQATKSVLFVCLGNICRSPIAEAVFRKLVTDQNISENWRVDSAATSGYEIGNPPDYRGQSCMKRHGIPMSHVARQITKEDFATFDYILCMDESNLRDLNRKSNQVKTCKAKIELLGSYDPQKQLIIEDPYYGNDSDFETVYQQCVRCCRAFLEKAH
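Test system: LMPTP-A phosphatase enzyme. Amount: LMPTP-A at 0.625 nM final in the reaction. Reagent: OMFP substrate, 400 µM final. Times: 50 min at room temperature. Signal: endpoint fluorescence intensity from OMFP dephosphorylation. Read-out basis: % inhibition. Benchmarks: no-enzyme and uninhibited controls.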
Scp1 inh: inhibitors of human Scp-1 phosphatase; Q9GZU7; Recombinant Scp1, phosphopeptide, malachite green phosphate absorbance; inhibition, % at 20 µM; actives 0.88% (n = 340,000);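 active means inhibition above about 50% at 20 µM, limit read from the data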
Target sequence (Q9GZU7 76-261 limits assumed): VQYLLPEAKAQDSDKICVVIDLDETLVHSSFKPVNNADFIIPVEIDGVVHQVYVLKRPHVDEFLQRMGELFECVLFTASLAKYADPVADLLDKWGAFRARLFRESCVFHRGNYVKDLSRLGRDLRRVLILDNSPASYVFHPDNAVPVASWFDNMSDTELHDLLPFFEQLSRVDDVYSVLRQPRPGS
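System: SCP-1 catalytic domain; Reagent: Phospho 17-mer peptide substrate; Doses: one concentration, 20 µM, with 1.0% DMSO; Incubation: 45 min room-temperature reaction, 5 min colour, 30 min stabiliser; Signal: Phosphate-binding colour reagent, absorbance read at 630 nm.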
SUMO1 PPI mod: modulators of human SUMO1-mediated protein-protein interactions; P63165; SUMO1 binding to a labelled peptide, TR-FRET, 1 h; inhibition, % at 20 µM; actives 0.33% (n = 360,000); AID 602429; in the data active means inhibition above about 37%
Target sequence (P63165 whole entry, looked up): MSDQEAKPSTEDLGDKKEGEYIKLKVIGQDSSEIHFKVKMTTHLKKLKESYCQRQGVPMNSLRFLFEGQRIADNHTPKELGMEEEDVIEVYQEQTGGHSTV
DNMT1 block: DNMT1 (human) enzyme inhibition; DNMT1 molecular beacon, Hinp1I cleavage, fluorescence; actives 0.83% (n = 360,000); inhibition (reported as % activation of signal), % at 10 µM; P26358; in the data active means inhibition above about 50%
Beacon interf DR: beacon fluorescence artifact, dose response counter-screen. AID 602382. molecular beacon fluorescence, spectral interference counter-screen. shares compounds with DNMT1 block. IC50, µM. 200 tested, under 10 active; call rule not given here
DNMT1 confirm: confirmation of human DNMT1 inhibitors; DNMT1 molecular beacon HinP1I cleavage, fluorescence; shares compounds with DNMT1 block; actives 8% (n = 2,300); inhibition, % at 10 µM;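 active means average inhibition of at least 30% in the single-concentration confirmation test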
DNMT1 interf: shows spectral interference in the DNMT1 beacon assay; shares compounds with DNMT1 block; AID 602387; DNMT1 molecular beacon spectral interference counterscreen, fluorescence 485/520; actives 1% (n = 2,300); activation (fluorescence interference), % at 10 µM;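 active means activation of at least 30% at 10 µM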;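 further: DNMT1 catalytic domain with a HinP1I cleavage step and a FAM/dabcyl DNA beacon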
Large screens that a line does not name were inactive (follow-up assays come after a bar, where shown).

O=C(/C=C/[C@H]1O[C@@H](n2cnc3c(NC(=O)c4ccccc4)ncnc32)[C@H](O)[C@@H]1O)NCc1cccc2ccccc12	none (no result: Scp1 inh)
CCOc1ccc(N(CC(=O)Nc2ccc(C)cc2C)S(C)(=O)=O)cc1	DNMT1 block 71 | DNMT1 confirm inactive | DNMT1 interf inactive
C=C1CCC2[C@](C)(CO)[C@H](O)CC[C@@]2(C)[C@@H]1C/C=C1\C(=O)OC[C@H]1O (some centres undefined)	none
O=C(Cn1cc(COc2ccc(Br)cc2[N+](=O)[O-])nn1)c1ccc(O)cc1	DNMT1 block 50.9 | DNMT1 confirm inactive | DNMT1 interf inactive
CCCCSc1nc2c(cc1C#N)CCC2	none
C=CCn1c(C)cc(C(=O)Cn2ncc(Cl)c(Cl)c2=O)c1C	DNMT1 block 103 | DNMT1 confirm inactive | DNMT1 interf inactive
O=C(O)c1ccc(NS(=O)(=O)c2ccc3c(c2)C2C=CCC2C(c2ccccc2F)N3)cc1 (centres undefined)	DNMT1 block 62 | Beacon interf DR inactive | DNMT1 confirm inactive | DNMT1 interf inactive
CCNC(=O)C1CCCN(Cc2ccc(C)c3ccccc23)CC1 (centres undefined)	none (no result: Scp1 inh)
CCC(=O)Nc1ccc2nc3c(=O)[nH]c(=S)[nH]c3nc2c1	Scp1 inh 67, DNMT1 block 55 | DNMT1 confirm inactive | DNMT1 interf inactive
O=C(Nc1cccc(S(=O)(=O)NC2=NCCCCC2)c1)c1cc(-c2ccncc2)nc2ccccc12	none
CCC1=NN2C(=N)/C(=C\c3ccc(SCc4ccco4)o3)C(=O)N=C2S1	SUMO1 PPI mod 54, DNMT1 block 108 | DNMT1 confirm inactive | DNMT1 interf inactive
COC(=O)c1ccc(NC(=O)CCN2CCOCC2)cc1	DNMT1 block 92 | DNMT1 confirm inactive | DNMT1 interf inactive
CSCCC(C(=O)NC1CCCC1)n1c(-c2ccncc2)nc2ccccc21 (centres undefined)	none (no result: STEP block, Scp1 inh, DNMT1 block)
CC(Sc1nnc(-c2cccnc2)o1)C(=O)NC1CCCCC1 (centres undefined)	none
O=C(O)c1cccc(N2C(=O)c3cc([N+](=O)[O-])cc4cc([N+](=O)[O-])cc(c34)C2=O)c1	Scp1 inh 69, DNMT1 block 85 | DNMT1 confirm inactive | DNMT1 interf inactive
C=CC[C@H](CC(=O)N(CCO)Cc1ccccc1)C(=O)N[C@H](COC(=O)[C@@H](CC=C)CC(=O)OC(C)(C)C)c1ccccc1	none
CC(C)C[C@@H](COCc1cccc(C(F)(F)F)c1)N1CCN(C(=O)c2ccc(C(F)(F)F)cc2)CCC1=O	none (no result: STEP block, Scp1 inh, DNMT1 block)
Cc1c(CN2CCC(CO)(CCOc3ccccc3)CC2)[nH]c2c(Cl)cccc12	none
COc1ccccc1-n1c(SCC(=O)NCc2ccc3c(c2)OCO3)nc2cc([N+](=O)[O-])ccc21	DNMT1 block 90 | DNMT1 confirm inactive | DNMT1 interf inactive
NC(=O)CC(NC(=O)Cc1ccc(Br)cc1)c1ccc(N2CCC(Cc3ccccc3)CC2)c([N+](=O)[O-])c1 (centres undefined)	DNMT1 block 87 | DNMT1 confirm inactive | DNMT1 interf inactive
CC1(C(=O)NCC2CCOCC2)Cc2c(-c3cccc(C(F)(F)F)c3)ccnc2O1 (centres undefined)	DNMT1 block 84 (no result: Scp1 inh) | DNMT1 confirm inactive | DNMT1 interf inactive
O=C1CC(NCC2CCCO2)C(=O)N1c1ccc(F)cc1 (centres undefined)	DNMT1 block 81 | DNMT1 confirm inactive | DNMT1 interf inactive
CC(=O)c1cccc(OCC(=O)N(C)CC(=O)NCc2ccco2)c1	Scp1 inh 81.3, DNMT1 block 96.5 | Beacon interf DR inactive | DNMT1 confirm 52.5 | DNMT1 interf inactive
O=C(COc1cccc2ccccc12)N/N=C/c1ccco1	none
C/C(=N\NC(=O)c1ccc([N+](=O)[O-])cc1)c1c(O)cc(C)oc1=O	none
O=C(NCCCN1CCOCC1)c1sc2cc(Cl)ccc2c1Cl	none
Cc1ccc([C@@H]2CC=C(C(=O)O)[C@H](c3ccc(C(C)(C)C)cc3)N2S(=O)(=O)c2ccc(C)cc2)cc1	none
COc1cc(C(=O)NCCCN2CCCC2=O)cc(Br)c1OCc1ccccc1	none
C=CCn1c(NC(=O)c2ccccc2Cl)c(C#N)c2nc3ccccc3nc21	SUMO1 PPI mod 53.0, DNMT1 block 63.9 | DNMT1 confirm inactive | DNMT1 interf inactive
CC(C)c1cccc(-c2csc(C(O)c3ccco3)n2)c1 (centres undefined)	none (no result: Scp1 inh)
CC1=C(C(=O)N2CCCCCC2)CC(CC(=O)NCCN2CCOCC2)C(=O)N1Cc1ccc(F)cc1 (centres undefined)	none (no result: STEP block, Scp1 inh, DNMT1 block)
O=C(Nc1ccc(N2CCN(c3ccc(C(F)(F)F)cn3)CC2)nc1)c1cccs1	DNMT1 block 52 | DNMT1 confirm inactive | DNMT1 interf inactive
CCCCCn1c(N)c(-c2nc3ccccc3o2)c2c([N+](=O)[O-])nn(CC)c(=O)c21	LMPTP inh 56, Scp1 inh 102, DNMT1 block 95 | DNMT1 confirm inactive | DNMT1 interf inactive
COc1ccc(OCc2cn(CC(=O)c3ccc(O)cc3)nn2)cc1	DNMT1 block 57 | DNMT1 confirm inactive | DNMT1 interf inactive
O=C(CCc1nc2ccccc2c(=O)[nH]1)Nc1nnc(SCc2ccc(Cl)cc2)s1	DNMT1 block 68 | DNMT1 confirm inactive | DNMT1 interf inactive
Cc1cc(/C=N/Nc2ccc([N+](=O)[O-])cn2)c(C)n1-c1ccc(C(=O)O)cc1	Scp1 inh 57.0, DNMT1 block 61.4 | DNMT1 confirm inactive | DNMT1 interf inactive
Clc1ccc(Oc2ncnc3oc(-c4ccccc4)cc23)cc1	DNMT1 block 56.2 | DNMT1 confirm inactive | DNMT1 interf inactive
O=c1nc2c(O)cccn2c2c1c(=O)[nH]c1ccccc12	STEP block 57, LMPTP inh 65, Scp1 inh 55, DNMT1 block 105 | DNMT1 confirm inactive | DNMT1 interf inactive
O=C(CC[C@H]1O[C@@H](n2cnc3c(NC(=O)c4ccccc4)ncnc32)[C@H](O)[C@@H]1O)NCc1nc2ccccc2[nH]1	SUMO1 PPI mod 44, DNMT1 block 116 (no result: Scp1 inh) | DNMT1 confirm inactive | DNMT1 interf inactive
O=C(O)c1ccc(-c2ccc(/C=C3\NC(=O)N(Cc4ccc(Cl)cc4)C3=O)o2)cc1Cl	STEP block 49, Scp1 inh 81, DNMT1 block 88 | Beacon interf DR inactive | DNMT1 confirm 60 | DNMT1 interf inactive
CC(C)CC1OC(C)Cc2[nH][nH]c(=O)c21 (centres undefined)	none (no result: STEP block, Scp1 inh, DNMT1 block)
CCOC(=O)c1c(C)[nH]c(C(=O)OCC(=O)Nc2cc(C)ccc2OC)c1C	DNMT1 block 62 | DNMT1 confirm inactive | DNMT1 interf inactive
CCCCN(C(=O)c1cc(S(=O)(=O)N2CCOCC2)ccc1N1CCOCC1)c1ccccc1	none (no result: Scp1 inh)
CCCCn1nnnc1NCc1ccc(N2CCCC2)cc1	DNMT1 block 70 | DNMT1 confirm inactive | DNMT1 interf inactive
COC(=O)c1ccc(NC(=O)c2cn(-c3cccc(C)n3)cn2)cc1	none
Cc1ccc2nc(-c3ccc(C#N)cc3)c(Cc3cccc(Cl)c3)n2c1	none (no result: Scp1 inh)
